In assay [1] the test system is HT-29. The assay can be described thus: Induction of apoptosis in human HT-29 cells assessed as late apoptotic cells at 5 uM after 48 hrs by annexin V/propidium iodide staining based flow cytometric analysis (reference value: 2.49 %). The format is functional. Background: Flow cytometry measures light scatter and fluorescence of single cells or particles in a stream.

Assay [2] has as its target Vascular endothelial growth factor receptor 2 (Homo sapiens) (UniProt P35968). The conditions noted are these: at 10 µM.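 Further: kinase activity read out by mobility shift assay after 1 h of incubation.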
The subject of assay [3] is HT-29. The assay can be described thus: Induction of apoptosis in human HT-29 cells assessed as early apoptotic cells at 1 uM after 48 hrs by annexin V/propidium iodide staining based flow cytometric analysis (reference value: 1.72 %). The format is functional.
For assay [4], the target named is Receptor-type tyrosine-protein kinase FLT3 (Homo sapiens) (UniProt P36888). The assay can be described thus: Inhibition of FLT3 (unknown origin) at 10 uM after 1 hr by mobility shift assay. In short, it runs like this:
(§1)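 Mobility shift kinase assay. Compounds were diluted in DMSO and then in kinase buffer, and tested in duplicate wells with enzyme and peptide substrate. Incubation was 1 h at 28 °C before stop buffer was added.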

For the next assay, the system named is MDA-MB-231. Description: Antiproliferative activity against human MDA-MB-231 cells after 72 hrs by MTT assay. The format is functional, cell-based. Conditions: MDA-MB-231, 72 h. In short, it runs like this: (§2)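 MTT assay. Cells grown in MEM with 10% FBS. About 4 × 10³ cells per well were plated and left 24 h at 37 °C in 5% CO₂. Compounds were then added for a further 72 h. MTT was added to a final 5 µg/mL for 4 h at 37 °C. Formazan was dissolved in DMSO and read at 492 nm against a 630 nm reference. Each line was tested three times, and IC50 is the average of at least three determinations.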

Assay [5] has as its system HT-29. Description: Induction of apoptosis in human HT-29 cells assessed as necrotic cells at 2 uM after 48 hrs by annexin V/propidium iodide staining based flow cytometric analysis (reference value: 3.66 %). The format is functional.
In assay [6] the test system is HT-29. Description: Induction of apoptosis in human HT-29 cells after 48 hrs by annexin V/propidium iodide staining based flow cytometric analysis. The format is functional, cell-based.
Assay [7] can be described thus: Cytotoxicity against human WI38 cells after 72 hrs by MTT assay. The format is cell-based. The conditions noted are these: WI-38, 72 h. In short, it runs like this:
as §2
Background: Formazan colour is commonly taken as a measure of viable cells.

Assay [8] has as its system HT-29. The assay can be described thus: Induction of apoptosis in human HT-29 cells assessed as viable cells at 1 uM after 48 hrs by annexin V/propidium iodide staining based flow cytometric analysis (reference value: 92.1 %). The format is functional. The conditions noted are these: HT-29, 48 h, read-out: Activity.
Assay [9] deals with HT-29. The assay can be described thus: Induction of apoptosis in human HT-29 cells assessed as viable cells 2 uM after 48 hrs by annexin V/propidium iodide staining based flow cytometric analysis (reference value: 92.1 %). The format is functional.
Assay [10] has as its system HT-29. Description: Induction of apoptosis in human HT-29 cells assessed as necrotic cells at 5 uM after 48 hrs by annexin V/propidium iodide staining based flow cytometric analysis (reference value: 3.66 %). The format is functional.
A short description of assay [11]: Antiproliferative activity against human H460 cells after 72 hrs by MTT assay. The format is functional, cell-based. Conditions: NCI-H460, 72 h. In short, it runs like this:
as §2

The target in assay [12] is Mast/stem cell growth factor receptor Kit (Homo sapiens) (UniProt P10721). The assay can be described thus: Inhibition of c-KIT (unknown origin) at 10 uM after 1 hr by mobility shift assay. Summed up: as §1
Sequence of Mast/stem cell growth factor receptor Kit (Homo sapiens) (P10721 whole entry): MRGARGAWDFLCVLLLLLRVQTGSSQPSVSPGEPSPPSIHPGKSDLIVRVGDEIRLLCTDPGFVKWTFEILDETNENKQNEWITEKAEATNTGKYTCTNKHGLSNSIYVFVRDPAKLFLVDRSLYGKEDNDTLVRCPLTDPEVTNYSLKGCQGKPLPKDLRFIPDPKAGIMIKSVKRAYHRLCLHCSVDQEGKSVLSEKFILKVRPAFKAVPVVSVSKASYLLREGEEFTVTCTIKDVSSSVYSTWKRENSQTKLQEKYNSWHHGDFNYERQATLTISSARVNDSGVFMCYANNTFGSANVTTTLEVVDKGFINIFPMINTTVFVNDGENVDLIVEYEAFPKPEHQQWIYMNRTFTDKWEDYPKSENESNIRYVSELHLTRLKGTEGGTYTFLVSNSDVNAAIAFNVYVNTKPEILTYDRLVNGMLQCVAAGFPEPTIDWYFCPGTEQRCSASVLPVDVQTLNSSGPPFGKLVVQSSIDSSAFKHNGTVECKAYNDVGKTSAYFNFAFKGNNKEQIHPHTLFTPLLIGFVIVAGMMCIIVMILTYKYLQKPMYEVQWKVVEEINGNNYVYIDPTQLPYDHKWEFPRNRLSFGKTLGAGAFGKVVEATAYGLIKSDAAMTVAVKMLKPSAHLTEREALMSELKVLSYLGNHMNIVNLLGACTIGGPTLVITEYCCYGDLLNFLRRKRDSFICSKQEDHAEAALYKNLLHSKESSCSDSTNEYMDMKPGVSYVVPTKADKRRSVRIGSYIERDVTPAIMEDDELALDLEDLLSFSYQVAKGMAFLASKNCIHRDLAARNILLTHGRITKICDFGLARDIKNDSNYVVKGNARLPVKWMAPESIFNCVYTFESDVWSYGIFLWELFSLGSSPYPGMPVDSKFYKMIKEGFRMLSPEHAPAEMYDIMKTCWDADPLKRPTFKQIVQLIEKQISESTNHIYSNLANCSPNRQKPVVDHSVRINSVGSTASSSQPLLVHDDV
For assay [13], the system named is HT-29. The assay can be described thus: Antiproliferative activity against human HT-29 cells after 72 hrs by MTT assay. The format is functional, cell-based. Conditions: HT-29, 72 h. In short, it runs like this:
as §2

The subject of assay [14] is HT-29. Description: Induction of apoptosis in human HT-29 cells assessed as necrotic cells at 1 uM after 48 hrs by annexin V/propidium iodide staining based flow cytometric analysis (reference value: 3.66 %). The format is functional.
Assay [15] relates to HT-29. The assay can be described thus: Induction of apoptosis in human HT-29 cells assessed as late apoptotic cells at 1 uM after 48 hrs by annexin V/propidium iodide staining based flow cytometric analysis (reference value: 2.49 %). The format is functional.
Assay [16] deals with HT-29. The assay can be described thus: Induction of apoptosis in human HT-29 cells assessed as viable cells 5 uM after 48 hrs by annexin V/propidium iodide staining based flow cytometric analysis (reference value: 92.1 %). The format is functional.
Assay [17] relates to HT-29. The assay can be described thus: Induction of apoptosis in human HT-29 cells assessed as early apoptotic cells at 5 uM after 48 hrs by annexin V/propidium iodide staining based flow cytometric analysis (reference value: 1.72 %). The format is functional.
The target in assay [18] is Proto-oncogene tyrosine-protein kinase receptor Ret (Homo sapiens) (UniProt P07949). Description: Inhibition of RET (unknown origin) at 10 uM after 1 hr by mobility shift assay. In short, it runs like this:
as §1

Assay [19] deals with HT-29. Description: Induction of apoptosis in human HT-29 cells assessed as late apoptotic cells at 2 uM after 48 hrs by annexin V/propidium iodide staining based flow cytometric analysis (reference value: 2.49 %). The format is functional.
The subject of assay [20] is HT-29. Description: Induction of apoptosis in human HT-29 cells assessed as early apoptotic cells at 2 uM after 48 hrs by annexin V/propidium iodide staining based flow cytometric analysis (reference value: 1.72 %). The format is functional.

1 compound from ChEMBL document CHEMBL3797160, “Discovery of novel diaryl urea derivatives bearing a triazole moiety as potential antitumor agents” (Eur J Med Chem, 2016) can be followed below.

Sequence of Vascular endothelial growth factor receptor 2 (Homo sapiens) (P35968 whole entry): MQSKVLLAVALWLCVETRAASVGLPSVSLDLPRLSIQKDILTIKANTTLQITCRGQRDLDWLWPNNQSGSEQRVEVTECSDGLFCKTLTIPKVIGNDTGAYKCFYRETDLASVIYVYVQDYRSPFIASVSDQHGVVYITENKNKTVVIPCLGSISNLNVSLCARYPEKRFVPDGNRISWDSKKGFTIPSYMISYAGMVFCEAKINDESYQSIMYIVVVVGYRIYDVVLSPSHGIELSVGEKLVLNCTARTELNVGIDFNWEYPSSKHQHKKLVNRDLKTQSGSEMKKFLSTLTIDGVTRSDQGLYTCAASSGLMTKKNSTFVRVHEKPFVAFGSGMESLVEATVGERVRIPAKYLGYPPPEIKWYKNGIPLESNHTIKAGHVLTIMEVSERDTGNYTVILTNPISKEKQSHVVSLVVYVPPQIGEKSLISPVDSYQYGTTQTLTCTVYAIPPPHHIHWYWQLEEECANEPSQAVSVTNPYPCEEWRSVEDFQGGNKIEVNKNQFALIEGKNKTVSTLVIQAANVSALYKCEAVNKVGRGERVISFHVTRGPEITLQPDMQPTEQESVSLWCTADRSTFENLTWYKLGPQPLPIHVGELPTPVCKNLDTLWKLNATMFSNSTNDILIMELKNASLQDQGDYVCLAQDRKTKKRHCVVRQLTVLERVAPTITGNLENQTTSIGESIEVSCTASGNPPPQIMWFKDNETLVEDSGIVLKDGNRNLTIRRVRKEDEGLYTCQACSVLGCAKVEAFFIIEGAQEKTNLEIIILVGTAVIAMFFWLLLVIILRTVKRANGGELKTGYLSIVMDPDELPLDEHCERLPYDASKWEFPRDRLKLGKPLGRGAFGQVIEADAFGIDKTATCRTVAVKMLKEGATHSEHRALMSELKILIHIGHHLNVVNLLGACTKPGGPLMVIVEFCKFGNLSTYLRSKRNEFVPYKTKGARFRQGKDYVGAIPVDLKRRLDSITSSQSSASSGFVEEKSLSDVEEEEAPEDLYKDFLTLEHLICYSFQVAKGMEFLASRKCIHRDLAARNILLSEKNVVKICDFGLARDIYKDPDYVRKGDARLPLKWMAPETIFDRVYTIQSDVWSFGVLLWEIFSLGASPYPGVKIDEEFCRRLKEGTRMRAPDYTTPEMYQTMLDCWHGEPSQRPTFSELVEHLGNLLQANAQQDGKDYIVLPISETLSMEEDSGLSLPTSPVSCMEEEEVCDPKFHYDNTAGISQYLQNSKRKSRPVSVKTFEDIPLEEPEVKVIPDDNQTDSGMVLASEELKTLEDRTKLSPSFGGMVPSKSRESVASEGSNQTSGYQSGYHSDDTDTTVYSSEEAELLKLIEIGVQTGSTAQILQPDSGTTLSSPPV
Sequence of Proto-oncogene tyrosine-protein kinase receptor Ret (Homo sapiens) (P07949 whole entry): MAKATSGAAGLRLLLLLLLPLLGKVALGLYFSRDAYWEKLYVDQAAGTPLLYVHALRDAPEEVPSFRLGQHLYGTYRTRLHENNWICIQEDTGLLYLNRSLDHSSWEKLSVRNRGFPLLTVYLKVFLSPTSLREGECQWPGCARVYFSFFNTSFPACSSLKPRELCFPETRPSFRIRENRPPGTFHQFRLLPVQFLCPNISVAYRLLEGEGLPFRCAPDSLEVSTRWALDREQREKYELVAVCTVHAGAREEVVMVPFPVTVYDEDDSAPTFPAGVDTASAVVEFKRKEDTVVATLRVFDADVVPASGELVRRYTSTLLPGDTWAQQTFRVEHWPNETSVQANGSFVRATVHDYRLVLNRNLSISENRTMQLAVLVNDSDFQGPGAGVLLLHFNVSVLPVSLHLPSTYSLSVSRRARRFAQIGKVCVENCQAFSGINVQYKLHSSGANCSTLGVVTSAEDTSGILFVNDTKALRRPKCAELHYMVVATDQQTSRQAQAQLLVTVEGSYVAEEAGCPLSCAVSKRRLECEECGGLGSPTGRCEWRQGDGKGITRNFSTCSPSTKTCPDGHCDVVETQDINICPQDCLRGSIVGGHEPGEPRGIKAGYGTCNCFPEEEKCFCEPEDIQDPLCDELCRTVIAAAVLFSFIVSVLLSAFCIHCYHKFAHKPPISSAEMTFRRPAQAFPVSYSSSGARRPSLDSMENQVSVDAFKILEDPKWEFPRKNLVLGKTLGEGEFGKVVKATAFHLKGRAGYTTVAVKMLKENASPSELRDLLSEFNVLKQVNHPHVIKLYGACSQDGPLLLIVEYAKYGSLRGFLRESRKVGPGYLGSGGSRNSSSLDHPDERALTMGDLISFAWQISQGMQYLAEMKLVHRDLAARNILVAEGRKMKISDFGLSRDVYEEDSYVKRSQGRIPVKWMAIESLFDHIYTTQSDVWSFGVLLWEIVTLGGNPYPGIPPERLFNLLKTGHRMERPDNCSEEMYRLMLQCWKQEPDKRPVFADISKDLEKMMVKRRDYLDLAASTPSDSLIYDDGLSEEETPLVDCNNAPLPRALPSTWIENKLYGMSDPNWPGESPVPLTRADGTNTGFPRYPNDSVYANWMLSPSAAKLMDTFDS
Sequence of Receptor-type tyrosine-protein kinase FLT3 (Homo sapiens) (P36888 whole entry): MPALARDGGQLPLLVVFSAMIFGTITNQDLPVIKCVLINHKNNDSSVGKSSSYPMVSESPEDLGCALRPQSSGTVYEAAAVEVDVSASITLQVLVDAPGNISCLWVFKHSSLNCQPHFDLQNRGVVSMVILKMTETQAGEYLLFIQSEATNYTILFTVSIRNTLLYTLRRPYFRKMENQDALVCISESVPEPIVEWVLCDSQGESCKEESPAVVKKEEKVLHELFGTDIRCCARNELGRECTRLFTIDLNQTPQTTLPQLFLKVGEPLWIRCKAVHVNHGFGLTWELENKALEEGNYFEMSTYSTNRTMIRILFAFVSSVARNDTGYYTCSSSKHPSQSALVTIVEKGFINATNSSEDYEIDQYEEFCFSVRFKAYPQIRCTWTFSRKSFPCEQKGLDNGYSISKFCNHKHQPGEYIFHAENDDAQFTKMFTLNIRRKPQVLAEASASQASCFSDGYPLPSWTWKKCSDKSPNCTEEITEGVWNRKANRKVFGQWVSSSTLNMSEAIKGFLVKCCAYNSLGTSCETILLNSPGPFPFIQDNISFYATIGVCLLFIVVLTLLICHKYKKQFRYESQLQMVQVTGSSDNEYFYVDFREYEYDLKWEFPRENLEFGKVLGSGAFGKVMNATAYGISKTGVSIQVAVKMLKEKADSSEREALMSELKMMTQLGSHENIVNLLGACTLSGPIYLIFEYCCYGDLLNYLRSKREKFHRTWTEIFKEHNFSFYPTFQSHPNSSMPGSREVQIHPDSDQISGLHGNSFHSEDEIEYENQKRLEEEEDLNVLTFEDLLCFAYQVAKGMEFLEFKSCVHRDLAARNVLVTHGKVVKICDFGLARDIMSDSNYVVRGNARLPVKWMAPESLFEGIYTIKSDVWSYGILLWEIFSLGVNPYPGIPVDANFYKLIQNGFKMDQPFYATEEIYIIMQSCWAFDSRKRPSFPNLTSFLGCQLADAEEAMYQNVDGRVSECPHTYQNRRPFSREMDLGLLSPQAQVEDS

The inhibition is the share of the control response that was lost under treatment. Broadly, the IC50 is the point on the concentration scale where inhibition reaches its midpoint. Read a high IC50 as weaker potency in that assay. As to `CCN(CC)CCn1cnnc1-c1cc(Oc2ccc(NC(=O)Nc3ccc(Cl)c(C(F)(F)F)c3)cc2F)ccn1`, the Activity was 37.5% with HT-29 [1]; 3.92% in the assay with HT-29 [3]; 6.03% in the assay on HT-29 [5]; “Dose-dependent effect” in the assay on HT-29 [6]; 66.4% in the assay on HT-29 [9]; 8.59% with HT-29 [10]. Besides, the Activity was 7.44% in the assay with HT-29 [14]; 8.34% in the assay on HT-29 [15]; 43.3% in the assay with HT-29 [16]; 10.6% in the assay on HT-29 [17]; 13.2% with HT-29 [19]; 14.4% with HT-29 [20]. In addition, the inhibition in [2] came out at 10%; in assay [4] it was 84.9%; in assay [12] it was 79.9%; in [18] it was 84.4%. In addition, the IC50 in the assay on MDA-MB-231 was 1540 nM; in [7], 6730 nM; in assay [11], 850 nM; in the assay on HT-29 [13], 900 nM. Besides, the viability at 1 µM in the assay with HT-29 [8] was 80.3%.
